Measured values as given in ChEMBL document CHEMBL1128665, “Design, synthesis, and structure-activity relationship of novel dinucleotide analogs as agents against herpes and human immunodeficiency viruses” (J Med Chem, 1995).

Legend:
[1] = compound: Nc1ncnc2c1ncn2COCCO; assay: (§1) Km value was determined by competitive inhibition of Adenosine deaminase
How it was run: (§2)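 Deamination rates of the nucleoside or nucleotide substrates were followed with calf mucosal adenosine deaminase (EC 3.5.4.4) in buffer solution. Km and Vmax, expressed relative to ara-A, were derived from these rates.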

[2] = compound: Nc1ncnc2c1ncn2COCCP(=O)(O)O; assay: as §1; how it was run: as §2
[3] = compound: Nc1ncnc2c1ncn2COCCP(=O)(O)O[C@H]1[C@H](O)[C@H](n2cnc3c(N)ncnc32)O[C@@H]1CO; assay: as §1; how it was run: as §2
[4] = compound: Nc1ncnc2c1ncn2[C@@H]1O[C@H](CO)[C@@H](O)[C@H]1O; assay: as §1; how it was run: as §2
[5] = compound: COC(=O)C(C)NP(=O)(CCOCn1cnc2c(N)ncnc21)O[C@H]1[C@H](O)[C@H](n2cnc3c(N)ncnc32)O[C@@H]1CO; assay: Km value was determined by competitive inhibition of Adenosine deaminase No reaction at 1500 uM

B1: Adenosine deaminase (Bos taurus), P56658 (protein)
chain: MAQTPAFNKPKVELHVHLDGAIKPETILYYGRKRGIALPADTPEELQNIIGMDKPLSLPEFLAKFDYYMPAIAGCREAVKRIAYEFVEMKAKDGVVYVEVRYSPHLLANSKVEPIPWNQAEGDLTPDEVVSLVNQGLQEGERDFGVKVRSILCCMRHQPSWSSEVVELCKKYREQTVVAIDLAGDETIEGSSLFPGHVKAYAEAVKSGVHRTVHAGEVGSANVVKEAVDTLKTERLGHGYHTLEDATLYNRLRQENMHFEVCPWSSYLTGAWKPDTEHPVVRFKNDQVNYSLNTDDPLIFKSTLDTDYQMTKNEMGFTEEEFKRLNINAAKSSFLPEDEKKELLDLLYKAYGMPSPASAEQCL
B1 showed a Km [1] of 138 µM, a Km [2] of 248 µM and a Km [3] of 166 µM. For the same protein, the Km [4] was 45.3 µM and the Km [5] was “No reaction”.
